CSC inhib: blocks cancer stem cells; inhibition, % at 7.5 µM; AID 2717; actives 1.1% (n = 300,000); cancer stem cell-like cells viability, luminescence; in the data active = inhibition above about 75%; inconclusive = no clear call, values can overlap the other calls; tested in HMLE shEcad cells
T cruzi repl: blocks replication of Trypanosoma cruzi; T. cruzi beta-gal in NIH3T3, luminescence, 90 h; inhibition, % (test concentration not listed); actives 1.4% (n = 300,000); AID 1885;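 active = mean inhibition across valid replicates above about 55%, limit read from the data; inconclusive = mean below that limit but half or more replicates reach it; inactive = mean below it, under half of replicates reach it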;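 note: signal also drops with host cell toxicity which is not excluded here; 0% = plate median of DMSO wells and 100% = zero luminescence signal; higher percent means less beta-gal luminescence so fewer parasites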
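Read-out: Parasite load inhibition, % | Test system: Mouse NIH/3T3 fibroblasts infected with β-gal-expressing T. cruzi Tulahuen C4 | Amount: 5,000 cells/well | Medium: DMEM, 2% fetal bovine serum | Signal: GalScreen β-gal luminescence, detergent lysis, 60 min | Timing: 3 h attach, ≥90 h co-culture | Also added: Tulahuen C4 trypomastigotes, 5000/well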
Mdm2-MdmX inh: human Mdm2/MdmX binding inhibition. actives 3% (n = 330,000). SaOS-2 split-luciferase Mdm2/MdmX complementation, luminescence. inhibition, % at 8 µM. AID 485346. O15151+Q00987;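 active = inhibition of at least 50% at 8 µM in the primary screen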
Target sequence (O15151 whole entry, looked up): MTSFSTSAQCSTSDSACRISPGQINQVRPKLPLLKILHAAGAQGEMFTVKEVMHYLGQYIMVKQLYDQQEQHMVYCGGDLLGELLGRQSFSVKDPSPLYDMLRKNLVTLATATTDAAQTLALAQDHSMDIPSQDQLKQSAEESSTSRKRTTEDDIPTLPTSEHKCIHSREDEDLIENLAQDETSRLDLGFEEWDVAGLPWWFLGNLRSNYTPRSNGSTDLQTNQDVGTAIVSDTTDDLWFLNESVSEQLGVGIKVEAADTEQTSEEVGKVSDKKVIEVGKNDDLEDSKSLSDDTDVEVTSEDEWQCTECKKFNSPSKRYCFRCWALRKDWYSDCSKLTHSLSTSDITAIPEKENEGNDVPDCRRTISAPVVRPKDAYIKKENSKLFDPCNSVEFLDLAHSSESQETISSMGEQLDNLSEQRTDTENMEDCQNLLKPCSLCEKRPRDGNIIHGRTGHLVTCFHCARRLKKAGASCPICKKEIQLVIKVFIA
Target sequence (Q00987 whole entry, looked up): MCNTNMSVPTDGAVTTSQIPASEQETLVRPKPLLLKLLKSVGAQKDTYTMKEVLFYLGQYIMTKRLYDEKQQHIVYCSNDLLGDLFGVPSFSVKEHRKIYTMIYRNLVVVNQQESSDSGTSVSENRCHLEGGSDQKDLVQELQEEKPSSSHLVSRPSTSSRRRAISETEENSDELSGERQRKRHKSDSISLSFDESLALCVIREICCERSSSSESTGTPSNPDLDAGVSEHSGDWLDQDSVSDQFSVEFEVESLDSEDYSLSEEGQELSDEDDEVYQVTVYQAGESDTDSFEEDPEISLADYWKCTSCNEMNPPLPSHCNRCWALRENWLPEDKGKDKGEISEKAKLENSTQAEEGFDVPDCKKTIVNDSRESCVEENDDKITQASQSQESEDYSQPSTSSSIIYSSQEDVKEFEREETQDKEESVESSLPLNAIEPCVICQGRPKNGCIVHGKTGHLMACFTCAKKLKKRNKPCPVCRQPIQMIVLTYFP
SKKanGAS inh: inhibitors of SKKanGAS S. pyogenes growth in kanamycin (SK-promoter or general growth effect); BacTiter-Glo, 6 h; inhibition, % at 7.5 µM; actives 1.3% (n = 300,000); AID 1662;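 active = mean replicate score, as percent of positive control median, at least 50; inconclusive = mean below 50 but one replicate at or above 50; inactive = mean and every replicate below 50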;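 note: strain carries kanamycin resistance gene driven by streptokinase promoter and grows in 40 µg/ml kanamycin; loss of luminescence reflects streptokinase promoter inhibition or plain growth inhibition; 0% = median of DMSO wells and 100% = positive control at its reference dose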
aSyn 5UTR inh: 5' untranslated region of α-synuclein, MLPCN primary screen. inhibition, % (tested at 7.5 µM). alpha-synuclein 5'UTR reporter, inhibitor activity. AID 1813. actives 0.82% (n = 300,000); in the data active = inhibition above about 60%; inconclusive = no clear call, values can overlap the other calls;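 note: H4 neuroglioblastoma cells stably carrying SNCA 5'UTR luciferase fusion; 0% = DMSO wells and 100% = positive control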
Mdm2 MdmX conf: human Mdm2/MdmX binding inhibition, confirmed. shares compounds with Mdm2-MdmX inh. luminescent assay. inhibition, % at 8 µM. actives 55% (n = 10,000). AID 489028; in the data active = inhibition above about 40%
FLuc counter: counter-screen for Mdm2/MdmX inhibitors: full-length luciferase; shares compounds with Mdm2-MdmX inh; SaOS-2 full-length luciferase counterscreen, luminescence; inhibition, % at 8 µM; actives 77% (n = 6,200);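 active = mean inhibition at 8 µM reaching about 37%, which flags the compound as non-specific, limit read from the data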;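 note: p53-null SaOS-2 cells with luciferase driven by a doxycycline-inducible promoter; compound on cells about two nights before reading with doxycycline added after day one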
* hit, by the source's call; u = inconclusive; x = not tested or not shown. A selection: hits, their analogues and other compounds. The true share with any hit is near 5.4%.

SMILES	CSC inhib	T cruzi repl	Mdm2-MdmX inh	SKKanGAS inh	aSyn 5UTR inh	Mdm2 MdmX conf	FLuc counter
COc1ccc(OCc2cc(-c3ccc(Cl)cc3)no2)cc1	5	-83	-18	4	-32	x	x
CCCNc1nc(-c2ccccc2)c(C(=O)OCC)cc1C#N	51	-4	63*	-4	94*	52*	64*
Cc1cc(C)nc(N/C(=N\S(=O)(=O)Cc2ccccc2)Nc2ccccc2Br)n1	33	21	52*	-2	44	55*	104*
CC(Oc1cccc(Cl)c1)C(=O)Nc1nc(-c2ccccn2)cs1 (stereo not given)	71	60*	68*	-4	64*	77*	44*
COc1ccc(CC(=O)Nc2ccc(-c3nc4cc(C)ccc4o3)c(O)c2)cc1OC	-4	-4	92*	2	-56	47*	115*
COc1cc(NC(=O)c2ccc(C)cc2)ccc1NC(=O)c1cc2ccccc2o1	1	-10	57*	0	-7	23	90*
COc1ccc(C(=O)N2CCN(c3ncnc4c(-c5ccccc5)nsc34)CC2)cc1	x	27	x	12	15	x	x
Cc1nn(Cc2c(Cl)cccc2Cl)c(C)c1NC(=O)c1sc2ccccc2c1Cl	-3	17	53*	-3	-43	14	x
CCn1c(SCC(=O)Nc2nc(-c3ccccc3)cs2)nc2c1c(=O)n(C)c(=O)n2C	-4	0	64*	8	22	8	x
CC(C)(C)c1nc(NC(=O)Nc2ccccc2)sc1Br	4	57*	66*	68*	-58	4	x
Cc1ccc2c(C(=O)CCl)c(C)[nH]c2c1	22	56*	92*	-12	5	77*	60*
CC(C)OC(=O)/C(C#N)=C/c1c[nH]c2ccccc12	2	4	-20	-16	-80	x	x
Cc1ccc(C)c(S(=O)(=O)N2CCN(Cc3ccc(O)c4ncccc34)CC2)c1	5	-5	78*	u	74*	71*	36*
COc1cc(OC)cc(-c2oc3cccnc3c2C#CCCO)c1	2	14	6	-14	-4	x	x
CCCCNC(=O)Nc1ncn[nH]1	4	-10	7	-3	-13	x	x
CCOc1ccccc1NC1=C(Cl)C(=O)N(Cc2ccccc2)C1=O	-7	3	15	32	-16	x	x
COc1ccc(-c2noc(CN(C)C(=O)c3ccoc3C)n2)cc1	6	-3	-16	-2	-17	x	x
COc1ccc(-n2nc3c(N4CCC(C(=O)NCc5ccccc5C)CC4)nnc(C)c3c2C)cc1	-17	13	100*	-2	22	98*	51*
CCOc1cc(/C=N/NC(=O)CNc2cccc(C)c2)ccc1OC(=O)c1ccccc1	-2	10	22	32	5	x	x
CC(C)(C)c1ccc(C(=O)N2CCC(C(=O)NC3CCCCCC3)CC2)cc1	x	-3	8	-11	18	x	x
Cc1ccc(NC(=O)COc2ccccc2CNC(C)(C)CC(C)(C)C)cc1	12	61*	90*	1	-4	53*	59*
COc1ccc2[nH]cc(CCNC(=O)CCC3CCCCC3)c2c1	7	-6	-4	-9	10	x	x
CC(C)(C)OC(=O)NCCCC[C@H](NC(=O)c1[nH]cnc1C(=O)N[C@@H](Cc1ccccc1)C(=O)OC(C)(C)C)C(=O)OC(C)(C)C	30	42	62*	38	23	10	x
Nc1ccc(-c2nc3cc(N)ccc3o2)cc1	1	-20	-99	13	-52	x	x
COc1cccc(N2CC(O)=C(c3nc4ccccc4s3)C2=N)c1	51	-31	70*	11	-21	57*	111*
SMILES	CSC inhib	T cruzi repl	Mdm2-MdmX inh	SKKanGAS inh	aSyn 5UTR inh	Mdm2 MdmX conf	FLuc counter
Cc1ccc(C)c(Cn2c(C)nc3c(sc(=S)n3-c3ccccc3)c2=O)c1	-3	12	60*	5	-7	19	x
O=[N+]([O-])c1cnc(Sc2ccncn2)s1	107*	19	97*	18	-1	100*	52*
COc1ccc(CC(=O)Nc2ccc(-c3noc(-c4ccc(Cl)cc4)n3)cc2)cc1	21	12	91*	6	9	10	x
COc1ccccc1NC(=O)CSc1nc2n[nH]c(C)c2c(=N)n1-c1ccccc1Cl	17	21	68*	13	-22	41*	71*
CCCOc1ccc(/C=C/C(=O)OCC(=O)N(C)c2c(N)n(Cc3ccccc3)c(=O)[nH]c2=O)cc1OCC	3	20	27	3	0	x	x
N/C(Cc1ccc(Cl)cc1)=N\OC(=O)c1cccc2ccccc12	5	65*	99*	1	-20	76*	39*
COCC(=O)O[C@]1(CCN(C)CCCc2nc3ccccc3[nH]2)CCc2cc(F)ccc2[C@@H]1C(C)C	20	40	93*	3	20	53*	36*
COc1ccc2ccccc2c1CNC(C)c1ccccc1 (stereo not given)	5	21	26	1	-1	x	x
FC(F)Sc1ccc(NC(=S)NC(c2ccccc2)c2ccccc2)cc1	9	u	100*	126*	13	74*	38*
CC(=O)Nc1ccc(S[C@@H](CCN2CC[C@H](C(C)(C)C)CCC2=O)c2ccccc2)cc1	-2	x	12	x	x	x	x
COc1ccc(NC(=O)c2ccc3c(c2)NC(=O)CS3)cc1S(=O)(=O)Nc1ccc(Br)cc1	80*	-1	69*	u	12	77*	44*
COc1ccccc1NS(=O)(=O)c1ccc(C(=O)N2CCN(c3ccccn3)CC2)cc1	-4	x	22	x	x	x	x
CCOc1ccc(NS(=O)(=O)c2cc(Cl)ccc2OC)cc1	-9	1	11	3	3	x	x
COc1ccc(-c2cn[nH]c2-c2ccc(O)cc2O)cc1	-6	0	71*	0	-26	70*	25
COc1cc(NC(=O)c2cc3c(=O)n(C)c4ccccc4c3n2C)cc(OC)c1OC	9	-5	8	-7	22	x	x
COc1cc(/C=C2/SC(=O)N(Cc3ccccc3Cl)C2=O)ccc1OCc1ccncc1	34	35	51*	7	-18	20	x
Cc1cccc(-c2cc(C(=O)Nc3sc(C)c(C)c3C(N)=O)c3ccccc3n2)c1	37	29	23	13	43	x	x
Cc1c(C)n(C)c2ccc(C(=O)NCCCN3CCCC3)cc12	-7	6	5	-4	-4	x	x
O=C(/C=C/c1ccc(OC2CSC2)cc1)c1ccc(Cl)cc1	6	20	4	-6	-6	x	x
Cc1cccc2sc(N(CCCN(C)C)C(=O)c3ccc(S(=O)(=O)N4CCc5ccccc5C4)cc3)nc12	28	29	64*	12	37	24	x

Screening data (PubChem)
